Results: ChEMBL document CHEMBL4414550, “Binding of Monovalent and Bivalent Ligands by Transthyretin Causes Different Short- and Long-Distance Conformational Changes” (J Med Chem, 2019)
Active and inactive are the calls of the source. No cut-off for these calls is given here.

Key:
[1] = biological target: Transthyretin (Homo sapiens) (UniProt P02766); experiment: Binding affinity to His6-tagged wild-type TTR (unknown origin) expressed in Escherichia coli BL21 star (DE3) assessed as assignment of protein resonance by TROSY [1H-13C-15N] HNCA spectroscopy
Procedure, shortened: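 3D HNCA spectra of TTR acquired in the presence of ligand to confirm the backbone resonance assignment. The assignment was made de novo from TROSY multidimensional experiments at 310 K, pH 7.0 and 7.4.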

[2] = biological target: Transthyretin (Homo sapiens) (UniProt P02766); experiment: Binding affinity to wild-type TTR (unknown origin) assessed as induction of chemical shift at H90 residue at 1:1 ratio of compound to protein by 2D TROSY [1H-15N] spectroscopy
Procedure, shortened: (§1)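 50 μM TTR in 600 μL titrated with ligand from 10 mM stocks in DMSO-d6 (up to 6 μL; at most 1% v/v DMSO-d6). 2D [1H,15N] TROSY spectra recorded at ligand/protein ratios 0, 0.5, 1.0, 1.5 and 2.0 for the monovalent ligand and 0, 0.5 and 1.0 for the bivalent ligand. Per-residue amide shifts were expressed as a combined chemical shift change in ppm.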

[3] = biological target: Transthyretin (Homo sapiens) (UniProt P02766); experiment: Binding affinity to wild-type TTR (unknown origin) assessed as induction of chemical shift perturbation at A120 residue at 1:1 ratio of compound to protein by 2D TROSY [1H-15N] spectroscopy; procedure, shortened: as §1
[4] = biological target: Transthyretin (Homo sapiens) (UniProt P02766); experiment: Binding affinity to wild-type TTR (unknown origin) assessed as increase in bound resonance at L55 residue at 0.5:1 to 1:1 ratio of compound to protein by 2D TROSY [1H-15N] spectroscopy; procedure, shortened: as §1
[5] = biological target: Transthyretin (Homo sapiens) (UniProt P02766); experiment: Binding affinity to His6-tagged wild-type TTR (unknown origin) expressed in Escherichia coli BL21 star (DE3) at 0.5:1 ratio of test compound to protein by 2D TROSY [1H-15N] spectroscopy; procedure, shortened: as §1
[6] = biological target: Transthyretin (Homo sapiens) (UniProt P02766); experiment: Binding affinity to wild-type TTR (unknown origin) assessed as induction of chemical shift at S117 residue at 0.6:1 to 1:1 ratio of compound to protein by 2D TROSY [1H-15N] spectroscopy; procedure, shortened: as §1
[7] = biological target: Transthyretin (Homo sapiens) (UniProt P02766); experiment: Binding affinity to wild-type TTR (unknown origin) assessed as induction of chemical shift at R21 residue at 0.6:1 to 1:1 ratio of compound to protein by 2D TROSY [1H-15N] spectroscopy; procedure, shortened: as §1
[8] = biological target: Transthyretin (Homo sapiens) (UniProt P02766); experiment: Binding affinity to wild-type TTR (unknown origin) assessed as formation of hydrogen bond between A25 and T49 at 1:1 ratio of compound to protein by 2D TROSY [1H-15N] spectroscopy
[9] = biological target: Transthyretin (Homo sapiens) (UniProt P02766); experiment: Binding affinity to wild-type TTR (unknown origin) assessed as induction of chemical shift at L110 residue at 0.6:1 to 1:1 ratio of compound to protein by 2D TROSY [1H-15N] spectroscopy; procedure, shortened: as §1
[10] = biological target: Transthyretin (Homo sapiens) (UniProt P02766); experiment: Binding affinity to wild-type TTR (unknown origin) assessed as induction of chemical shift at G22 residue at 0.6:1 to 1:1 ratio of compound to protein by 2D TROSY [1H-15N] spectroscopy; procedure, shortened: as §1
[11] = biological target: Transthyretin (Homo sapiens) (UniProt P02766); experiment: Binding affinity to wild-type TTR (unknown origin) assessed as chemical shift perturbation at K9 residue at 1:1 ratio of compound to protein by 2D TROSY [1H-15N] spectroscopy; procedure, shortened: as §1
[12] = biological target: Transthyretin (Homo sapiens) (UniProt P02766); experiment: Binding affinity to wild-type TTR (unknown origin) assessed as induction of chemical shift at L17 residue at 0.6:1 to 1:1 ratio of compound to protein by 2D TROSY [1H-15N] spectroscopy; procedure, shortened: as §1
[13] = biological target: Transthyretin (Homo sapiens) (UniProt P02766); experiment: Binding affinity to wild-type TTR (unknown origin) assessed as induction of chemical shift at A108 residue at 0.6:1 to 1:1 ratio of compound to protein by 2D TROSY [1H-15N] spectroscopy; procedure, shortened: as §1
[14] = biological target: Transthyretin (Homo sapiens) (UniProt P02766); experiment: Binding affinity to wild-type TTR (unknown origin) assessed as chemical shift perturbation at DE loops at 1:1 ratio of compound to protein by 2D TROSY [1H-15N] spectroscopy; procedure, shortened: as §1
[15] = biological target: Transthyretin (Homo sapiens) (UniProt P02766); experiment: Binding affinity to wild-type TTR (unknown origin) assessed as induction of chemical shift at Y114 residue at 0.6:1 to 1:1 ratio of compound to protein by 2D TROSY [1H-15N] spectroscopy; procedure, shortened: as §1
[16] = biological target: Transthyretin (Homo sapiens) (UniProt P02766); experiment: Binding affinity to wild-type TTR (unknown origin) assessed as chemical shift perturbation at EH1 loops at 1:1 ratio of compound to protein by 2D TROSY [1H-15N] spectroscopy; procedure, shortened: as §1
[17] = biological target: Transthyretin (Homo sapiens) (UniProt P02766); experiment: Binding affinity to wild-type TTR (unknown origin) assessed as induction of chemical shift at T118 residue at 0.6:1 to 1:1 ratio of compound to protein by 2D TROSY [1H-15N] spectroscopy; procedure, shortened: as §1
[18] = biological target: Transthyretin (Homo sapiens) (UniProt P02766); experiment: Binding affinity to wild-type TTR (unknown origin) assessed as induction of chemical shift at E92 residue at 0.6:1 to 1:1 ratio of compound to protein by 2D TROSY [1H-15N] spectroscopy; procedure, shortened: as §1
[19] = biological target: Transthyretin (Homo sapiens) (UniProt P02766); experiment: Binding affinity to wild-type TTR (unknown origin) assessed as induction of chemical shift at A19 residue at 0.6:1 to 1:1 ratio of compound to protein by 2D TROSY [1H-15N] spectroscopy; procedure, shortened: as §1
[20] = biological target: Transthyretin (Homo sapiens) (UniProt P02766); experiment: Binding affinity to wild-type TTR (unknown origin) assessed as induction of chemical shift perturbation at V93 residue at 1:1 ratio of compound to protein by 2D TROSY [1H-15N] spectroscopy; procedure, shortened: as §1
[21] = biological target: Transthyretin (Homo sapiens) (UniProt P02766); experiment: Binding affinity to wild-type TTR (unknown origin) assessed as chemical shift perturbation at CD loops at 1:1 ratio of compound to protein by 2D TROSY [1H-15N] spectroscopy; procedure, shortened: as §1
[22] = biological target: Transthyretin (Homo sapiens) (UniProt P02766); experiment: Binding affinity to His6-tagged wild-type TTR (unknown origin) expressed in Escherichia coli BL21 star (DE3) at 1:1 ratio of test compound to protein by 2D TROSY [1H-15N] spectroscopy; procedure, shortened: as §1
[23] = biological target: Transthyretin (Homo sapiens) (UniProt P02766); experiment: Binding affinity to wild-type TTR (unknown origin) assessed as chemical shift perturbation at H1 helix at 1:1 ratio of compound to protein by 2D TROSY [1H-15N] spectroscopy; procedure, shortened: as §1
[24] = biological target: Transthyretin (Homo sapiens) (UniProt P02766); experiment: Binding affinity to wild-type TTR (unknown origin) assessed as induction of chemical shift at L58 residue at 0.6:1 to 1:1 ratio of compound to protein by 2D TROSY [1H-15N] spectroscopy; procedure, shortened: as §1
[25] = biological target: Transthyretin (Homo sapiens) (UniProt P02766); experiment: Binding affinity to wild-type TTR (unknown origin) assessed as induction of chemical shift at H88 residue at 0.6:1 to 1:1 ratio of compound to protein by 2D TROSY [1H-15N] spectroscopy; procedure, shortened: as §1
[26] = biological target: Transthyretin (Homo sapiens) (UniProt P02766); experiment: Binding affinity to wild-type TTR (unknown origin) assessed as induction of chemical shift at T96 residue at 0.6:1 to 2:1 ratio of compound to protein by 2D TROSY [1H-15N] spectroscopy; conditions: in the assay text read “0.6:1 to 1:1 ratio” for “0.6:1 to 2:1 ratio”; procedure, shortened: as §1
[27] = biological target: Transthyretin (Homo sapiens) (UniProt P02766); experiment: Binding affinity to wild-type TTR (unknown origin) assessed as induction of chemical shift at E72 residue at 0.6:1 to 1:1 ratio of compound to protein by 2D TROSY [1H-15N] spectroscopy; procedure, shortened: as §1
[28] = biological target: Transthyretin (Homo sapiens) (UniProt P02766); experiment: Binding affinity to wild-type TTR (unknown origin) assessed as chemical shift perturbation at protein dimer-dimer interface at 1:1 ratio of compound to protein by 2D TROSY [1H-15N] spectroscopy; procedure, shortened: as §1
[29] = biological target: Transthyretin (Homo sapiens) (UniProt P02766); experiment: Binding affinity to wild-type TTR (unknown origin) assessed as induction of chemical shift at A109 residue at 0.6:1 to 1:1 ratio of compound to protein by 2D TROSY [1H-15N] spectroscopy; procedure, shortened: as §1

O=C(O)c1ccc2nc(-c3cc(Cl)cc(Cl)c3)oc2c1
Activity [1]: Active
Activity [2]: Active
Activity [3]: Active
Activity [4]: Active
Activity [5]: Active

O=C(O)c1ccccc1Nc1cc(Cl)c(OCCCCCCCOc2c(Cl)cc(Nc3ccccc3C(=O)O)cc2Cl)c(Cl)c1
Activity [1]: Active
Activity [6]: inactive
Activity [7]: inactive
Activity [8]: Active
Activity [9]: inactive
Activity [10]: inactive
Activity [11]: Active
Activity [2]: Active
Activity [12]: inactive
Activity [13]: inactive
Activity [14]: Active
Activity [15]: inactive
Activity [16]: Active
Activity [17]: inactive
Activity [18]: inactive
Activity [19]: inactive
Activity [20]: Active
Activity [21]: Active
Activity [22]: Active
Activity [23]: Active
Activity [24]: inactive
Activity [25]: inactive
Activity [26]: inactive
Activity [3]: Active
Activity [4]: Active
Activity [5]: Active
Activity [27]: Active
Activity [28]: Active
Activity [29]: inactive
